Four molecules from ChEMBL document CHEMBL4011621, “A Novel Series of Highly Potent Small Molecule Inhibitors of Rhinovirus Replication” (J Med Chem, 2017) can be followed below.

pEC50: −log10 of the molar value. The source made the active and inactive calls. No cut-off for these calls is given here.

The subject of data set [1] is rhinovirus B14. Nature of the data set: Antiviral activity against Human rhinovirus B14 harboring VP1 C199Y mutant infected in human HeLa Rh cells assessed as protection against virus induced cytopathic effect after 3 days by MTT assay. It counts as functional, cell-based. Background: Protection from cytopathic effect is a common read-out in antiviral testing.
Data set [2] has as its system rhinovirus B14. Nature of the data set: Antiviral activity against Human rhinovirus B14 harboring VP1 A150V/E276K double mutant infected in human HeLa Rh cells assessed as protection against virus induced cytopathic effect after 3 days by MTT assay. It is filed as functional, cell-based.
The subject of data set [3] is rhinovirus B14. Nature of the data set: Antiviral activity against Human rhinovirus B14 infected in human H1HeLa cells assessed as protection against virus induced cytopathic effect after 3 days by MTT assay. It counts as functional, cell-based. Conditions: Rhinovirus B, H1-HeLa, 72 h.
A short description of data set [4]: Cytotoxicity against human HeLa Rh cells assessed as decrease in cell viability after 3 days by MTT assay. It is filed as cell-based. On the technique in general: Tetrazolium dyes change colour on reduction, which living cells bring about.
For data set [5], the system named is rhinovirus A16. Put plainly: Antiviral activity against Human rhinovirus A16 infected in H1HeLa cells assessed as decrease in viral dsRNA at 6 times EC50 treated 1 hr prior to infection by DAPI staining based immunofluorescence assay. It counts as functional, cell-based. Put shortly: (§1)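 Cells were infected with hRV type 14 or type 16 at MOI 1. Compound was given 1 h before infection, at infection (0 h), or at later hourly time points. At 9 h post-infection, cells were fixed in ice-cold methanol–acetone 3:1 and stained with anti-dsRNA antibody (J2), an Alexa Fluor 488 anti-mouse secondary and DAPI, then imaged. Infected-cell count over total nuclei was expressed as % of untreated virus control; mean ± SD, three experiments.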

Data set [6] concerns rhinovirus A16. Put plainly: Antiviral activity against Human rhinovirus A16 infected in human H1HeLa cells assessed as protection against virus induced cytopathic effect after 3 days by MTT assay. As to conditions: Rhinovirus A, H1-HeLa, 72 h. It counts as functional, cell-based. Put shortly:
(§2)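 CPE-reduction assay in H1HeLa cells plated 2 d before. Equal volumes of virus and compound were added and held at 33 °C for 3 d under CO2. Supernatant was removed, then MTT was added for 1 h at 37 °C. Formazan was dissolved and read at 540 nm against a 690 nm reference. Survival was scaled between uninfected untreated wells (100%) and virus-only wells (0%); mean ± SD, three experiments.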

A short description of data set [7]: Selectivity index, ratio of CC50 for human HeLa cells to EC50 for human poliovirus 3 infected in human HeLa cells. It is filed as toxicity, cell-based. Conditions: read-out: Ratio CC50/EC50. Summed up:
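SI = CC50/EC50 in HeLa cells. CC50 = 50% cell death by MTT. EC50 = 50% inhibition of PV3 CPE by MTT after 2 d at 37 °C, survival scaled to uninfected (100%) and virus-only (0%) wells. At least three independent experiments.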

Data set [8] has as its system Poliovirus 3. Put plainly: Antiviral activity against Human poliovirus 3 infected in human HeLa cells assessed as protection against virus induced cytopathic effect after 2 days by MTT assay. It is filed as functional, cell-based. Conditions: Enterovirus C, 48 h. Summed up:
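HeLa cells; MTT-based CPE reduction. Virus and compound added in equal volumes, incubated 37 °C for 2 d in CO2. Supernatant removed, MTT 1 h at 37 °C, formazan dissolved, absorbance 540 nm (690 nm reference). Uninfected untreated wells = 100% survival, virus-only = 0%. EC50 = 50% inhibition; means ± SD, three experiments.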

Data set [9] is described as follows: Selectivity index, ratio of CC50 for human H1HeLa cells to EC50 for Human rhinovirus A71 infected in human H1HeLa cells. It counts as toxicity, cell-based. Conditions: read-out: Ratio CC50/EC50. Put shortly:
(§3)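 H1HeLa cells plated 2 d ahead; virus plus compound (equal volumes) incubated 33 °C, 3 d, CO2. MTT 1 h at 37 °C, A540/A690. Survival scaled between uninfected untreated (100%) and virus-only (0%) wells to give EC50. CC50 = 50% cell death by MTT in H1HeLa. SI = CC50/EC50; at least three independent experiments.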

Data set [10] has as its system rhinovirus B14. Nature of the data set: Antiviral activity against Human rhinovirus B14 infected in H1HeLa cells assessed as decrease in viral dsRNA at 6 times EC50 treated every 1 hr for 9 hrs after infection by DAPI staining based immunofluorescence assay. It is filed as functional, cell-based. Put shortly: as §1
Data set [11] in a line: Selectivity index, ratio of CC50 for human H1HeLa cells to EC50 for Human rhinovirus B14 infected in human H1HeLa cells. Conditions: read-out: Ratio CC50/EC50. It is filed as toxicity, cell-based. Summed up:
as §3

A short description of data set [12]: Cytotoxicity against human H1HeLa cells assessed as decrease in cell viability after 3 days by MTT assay. It is filed as cell-based, H1-HeLa.
In data set [13] the test system is rhinovirus A16. Nature of the data set: Antiviral activity against Human rhinovirus A16 infected in H1HeLa cells assessed as decrease in viral dsRNA at 6 times EC50 treated simultaneously with infection by DAPI staining based immunofluorescence assay. It counts as functional, cell-based. Put shortly: as §1
The subject of data set [14] is rhinovirus A21. Nature of the data set: Antiviral activity against Human rhinovirus A21 infected in human H1HeLa cells assessed as protection against virus induced cytopathic effect after 3 days by MTT assay. It counts as functional, cell-based. Conditions: Rhinovirus A, H1-HeLa, 72 h. Summed up: as §2
Data set [15] has as its system rhinovirus B14. Nature of the data set: Antiviral activity against Human rhinovirus B14 infected in H1HeLa cells assessed as decrease in viral dsRNA at 6 times EC50 treated 1 hr prior to infection by DAPI staining based immunofluorescence assay. It is filed as functional, cell-based. Put shortly: as §1
Data set [16] in a line: Antiviral activity against Human rhinovirus A71 infected in human H1HeLa cells assessed as protection against virus induced cytopathic effect after 3 days by MTT assay. It counts as functional, cell-based. Conditions: Rhinovirus A, H1-HeLa, 72 h. Put shortly:
as §2

Data set [17] deals with rhinovirus B14. Nature of the data set: Antiviral activity against Human rhinovirus B14 infected in H1HeLa cells assessed as decrease in viral dsRNA at 6 times EC50 treated simultaneously with infection by DAPI staining based immunofluorescence assay. It is filed as functional, cell-based. Put shortly: as §1
A short description of data set [18]: Selectivity index, ratio of CC50 for human H1HeLa cells to EC50 for Human rhinovirus A21 infected in human H1HeLa cells. It is filed as toxicity, cell-based. As to conditions: read-out: Ratio CC50/EC50. Put shortly:
as §3

Data set [19] in a line: Cytotoxicity aganist human HeLa cells assessed as decrease in cell viability after 2 days by MTT assay. It is filed as cell-based.
The subject of data set [20] is rhinovirus A16. Nature of the data set: Antiviral activity against Human rhinovirus A16 infected in H1HeLa cells assessed as decrease in viral dsRNA at 6 times EC50 treated every 1 hr for 9 hrs after infection by DAPI staining based immunofluorescence assay. It counts as functional, cell-based. Put shortly:
as §1

For data set [21], the system named is rhinovirus B14. Nature of the data set: Antiviral activity against Human rhinovirus B14 infected in H1HeLa cells assessed as decrease in viral dsRNA at 6 times EC50 treated every 1 hr for 6 hrs after infection by DAPI staining based immunofluorescence assay. It counts as functional, cell-based. Put shortly: as §1

In general, pEC50 refers to −log10 of the EC50, conventionally taken in molar units. What is called CC50 is the concentration giving 50% cytotoxicity. In the case of `C#CC[C@@H](C(=O)N[C@H](/C=C/C(=O)OCC)C[C@@H]1CCNC1=O)n1cccc(NC(=O)c2cc(C)on2)c1=O` [IMOCITRELVIR], the pEC50 in data set [1] is 7.25; in [2], 7.31; in [3] it was 7.35. The CC50 at 72 h in data set [4] was above 3 µM.
For the molecule `Cc1cc(CCCOc2c(C)cc(-c3noc(C(F)(F)F)n3)cc2C)on1` [PLECONARIL], the result in data set [5], in data set [13], in data set [15] and in data set [17] was Active. In addition, the pEC50 in [6] is 6.46; in data set [1] it was 5.64; in [8] it was 5.85; in data set [2], 5.83; in data set [14] it was 7.14; in [3], 7.04 to 7.12. For the same molecule, the pEC50 in [16] is 8.03. Moreover, the selectivity ratio turned out to be 19 in [7], 2100 in data set [9], 210 in data set [11] and 270 in data set [18]. In addition, the result in [10] was inactive. The CC50 at 72 h was 19.7 µM in [12] and above 10 µM in data set [4]. In addition, the CC50 at 48 h in data set [19] worked out at 25.9 µM.
For `CNC(=O)c1cc(Oc2ccc3c(C)c(C(=O)OC(C)C)sc3c2)ccn1`, the result in data set [5], in data set [13], in [15] and in [17] was Active. For the same molecule, the pEC50 was 6.64 in [6]; 5.62 in data set [1]; 7.20 in [8]; 6.58 in data set [2]; 7.11 in data set [14]; 7.08 to 7.15 in [3]. Moreover, in data set [16], the pEC50 was 7.82. Also, the selectivity ratio in data set [7] is 150; in data set [9], 1200; in [11], 220; in data set [18] it was 230. For the same molecule, the result in data set [10] and in data set [20] was inactive. In addition, the CC50 at 72 h is 18.1 µM in data set [12] and above 3 µM in [4]. In addition, the CC50 at 48 h in data set [19] worked out at 9.6 µM.
Take `CCOC(=O)/C=C/[C@H](C[C@@H]1CCNC1=O)NC(=O)[C@@H](CC(=O)[C@@H](NC(=O)c1cc(C)on1)C(C)C)Cc1ccc(F)cc1` [RUPINTRIVIR]: the pEC50 in [6] is 7.52. Besides, the outcome in data set [21] was Active.
